ChEMBL document CHEMBL1275331, “Discovery of a novel 5-HT(3) antagonist/5-HT(1A) agonist 3-amino-5,6,7,8-tetrahydro-2-{4-[4-(quinolin-2-yl)piperazin-1-yl]butyl}quinazolin-4(3H)-one (TZB-30878) as an orally bioavailable agent for irritable bowel syndrome” (J Med Chem, 2010)

Key:
[1] = molecular target: Adrenergic receptor alpha-1 (Rattus norvegicus, UniProt P15823+P23944+P43140); experiment: Inhibition of rat alpha1 adrenergic receptor
[2] = molecular target: T1, 5-hydroxytryptamine receptor 3A (Homo sapiens, UniProt P46098); experiment: Displacement of [3H]BRL-43694 from human 5HT3 receptor expressed in HEK293 cells by liquid scintillation counting; type: cell-based
T1 sequence (P46098 whole entry): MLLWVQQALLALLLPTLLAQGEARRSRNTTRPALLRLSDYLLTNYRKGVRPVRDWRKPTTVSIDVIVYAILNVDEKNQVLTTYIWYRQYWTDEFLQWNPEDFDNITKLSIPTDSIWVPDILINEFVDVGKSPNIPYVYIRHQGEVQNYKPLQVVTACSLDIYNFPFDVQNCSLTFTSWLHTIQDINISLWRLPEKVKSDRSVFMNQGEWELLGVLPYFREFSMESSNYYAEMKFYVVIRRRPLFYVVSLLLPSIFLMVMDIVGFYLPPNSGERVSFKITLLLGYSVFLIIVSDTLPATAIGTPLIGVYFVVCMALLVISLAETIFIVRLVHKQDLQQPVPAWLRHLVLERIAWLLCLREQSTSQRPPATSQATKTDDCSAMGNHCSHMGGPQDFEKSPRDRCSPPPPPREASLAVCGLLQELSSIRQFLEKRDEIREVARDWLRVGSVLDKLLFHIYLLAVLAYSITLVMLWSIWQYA
Method in brief: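 HEK-293 membranes expressing human 5-HT3 were incubated with 0.5 nmol/L [3H]BRL-43694 (final) for 60 min at 25 °C. Buffer: 50 mM Tris-HCl, 5 mM MgCl2, 1 mM EDTA, pH 7.5. Compound came from 270 μmol/L DMSO stock, diluted in buffer. Filtration was through GF/B presoaked in 0.5% polyethyleneimine, with two cold Tris washes. Run in duplicate or triplicate; percent inhibition calculated.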

[3] = molecular target: Sodium-dependent noradrenaline transporter (Homo sapiens, UniProt P23975); experiment: Displacement of [3H]nisoxetine from human recombinant NET
[4] = molecular target: T2, 5-hydroxytryptamine receptor 1A (Homo sapiens) (UniProt P08908); experiment: Agonist activity at human cloned 5HT1A receptor expressed in CHO cells assessed as stimulation of [35S]GTPgammaS binding at 900 uL after 30 mins by liquid scintillation counting; type: functional, cell-based
T2 sequence (whole entry): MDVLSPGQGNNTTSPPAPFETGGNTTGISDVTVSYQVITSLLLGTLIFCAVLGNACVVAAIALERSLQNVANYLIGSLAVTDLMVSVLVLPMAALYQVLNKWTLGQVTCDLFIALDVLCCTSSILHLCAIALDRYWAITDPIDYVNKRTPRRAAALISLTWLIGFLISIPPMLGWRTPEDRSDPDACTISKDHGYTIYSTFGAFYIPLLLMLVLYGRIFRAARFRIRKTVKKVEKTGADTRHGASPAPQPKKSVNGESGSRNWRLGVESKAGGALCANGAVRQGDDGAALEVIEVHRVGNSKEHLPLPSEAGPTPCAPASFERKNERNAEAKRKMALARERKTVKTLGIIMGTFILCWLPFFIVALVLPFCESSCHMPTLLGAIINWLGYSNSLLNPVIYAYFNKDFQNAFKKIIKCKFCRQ
Method in brief: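 Membranes from CHO cells expressing human 5-HT1A were diluted in 20 mM HEPES/3 mM MgCl2/120 mM NaCl, pH 7.4. They were preincubated with 20 μM GDP and test drug for 20 min at 30 °C, then held on ice for 15 min. [35S]GTPγS (100 pM) was added for 30 min at 30 °C. Samples were filtered, washed with cold HEPES/MgCl2 buffer, and bound radioactivity counted; EC50 and Emax reported.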

Adenosine receptor A1 = Adenosine receptor A1 (Homo sapiens, UniProt P30542); experiment: Displacement of [3H]DPCPX from human recombinant adenosine A1 receptor
Substance-K receptor = Substance-K receptor (Homo sapiens, UniProt P21452); experiment: Displacement of [125I]NKA from human recombinant NK2 receptor
[5] = molecular target: 5-hydroxytryptamine receptor 2A (Rattus norvegicus, UniProt P14842); experiment: Inhibition of rat 5HT2 receptor
Rattus norvegicus = experiment: […] activity in rat assessed as inhibition of 5HT-induced bradycardia at 10 ug/kg, iv by von Benzold-Jarisch reflex assay; type: functional
[6] = molecular target: 5-hydroxytryptamine receptor 1B (Rattus norvegicus, UniProt P28564); experiment: Displacement of [125I]CYP from rat cerebral cortex 5HT1B receptor in presence of 30 uM propranolol; type: tissue-based
[7] = Displacement of [3H]DADLE from human recombinant delta2 opioid receptor
Adenosine receptor A2a = Adenosine receptor A2a (Homo sapiens, UniProt P29274); experiment: Displacement of [3H]CGS21680 from human recombinant adenosine A2A receptor
[8] = Drug level in Sprague-Dawley rat brain at 3 mg/kg, po after 8 hrs by HPLC analysis; type: ADME, organism-based; parameters: dose 3 mg/kg, route oral; conditions: read-out: Drug uptake
Method in brief: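 Total compound concentration was measured in brain and blood at 2, 4 and 8 h after a single oral 3 mg/kg dose. Brain/blood ratio was also derived. Values are mean ± SD of three rats.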

[9] = molecular target: Muscarinic acetylcholine receptor M2 (Homo sapiens, UniProt P08172); experiment: Displacement of [3H]AF-DX384 from human recombinant muscarinic M2 receptor
[10] = molecular target: Beta-1 adrenergic receptor (Homo sapiens, UniProt P08588); experiment: Displacement of [3H](-)CGP12177 from human recombinant beta-1 adrenergic receptor
Sequence of Beta-1 adrenergic receptor (P08588 whole entry): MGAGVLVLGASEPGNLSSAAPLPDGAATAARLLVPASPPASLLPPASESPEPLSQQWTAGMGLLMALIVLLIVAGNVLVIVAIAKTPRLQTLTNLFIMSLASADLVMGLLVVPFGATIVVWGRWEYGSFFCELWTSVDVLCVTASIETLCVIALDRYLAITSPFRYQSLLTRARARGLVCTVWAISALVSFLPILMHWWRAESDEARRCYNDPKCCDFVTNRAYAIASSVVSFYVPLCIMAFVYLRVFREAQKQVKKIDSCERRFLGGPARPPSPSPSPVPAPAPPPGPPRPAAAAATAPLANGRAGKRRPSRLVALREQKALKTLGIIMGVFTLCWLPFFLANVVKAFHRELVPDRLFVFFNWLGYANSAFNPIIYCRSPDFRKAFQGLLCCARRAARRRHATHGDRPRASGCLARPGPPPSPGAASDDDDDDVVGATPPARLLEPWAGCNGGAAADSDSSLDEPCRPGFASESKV

Sequence of Substance-K receptor (P21452 whole entry): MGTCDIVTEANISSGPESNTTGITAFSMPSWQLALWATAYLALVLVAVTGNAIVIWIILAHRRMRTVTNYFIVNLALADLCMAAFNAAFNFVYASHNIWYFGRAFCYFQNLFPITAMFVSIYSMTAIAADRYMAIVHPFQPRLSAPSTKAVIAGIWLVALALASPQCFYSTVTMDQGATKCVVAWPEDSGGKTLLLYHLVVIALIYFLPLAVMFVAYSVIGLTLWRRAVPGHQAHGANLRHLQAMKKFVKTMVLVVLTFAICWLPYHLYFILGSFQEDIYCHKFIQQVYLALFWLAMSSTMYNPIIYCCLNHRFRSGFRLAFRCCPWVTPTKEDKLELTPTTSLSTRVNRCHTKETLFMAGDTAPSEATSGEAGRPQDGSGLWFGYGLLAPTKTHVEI
Sequence of Muscarinic acetylcholine receptor M2 (P08172 whole entry): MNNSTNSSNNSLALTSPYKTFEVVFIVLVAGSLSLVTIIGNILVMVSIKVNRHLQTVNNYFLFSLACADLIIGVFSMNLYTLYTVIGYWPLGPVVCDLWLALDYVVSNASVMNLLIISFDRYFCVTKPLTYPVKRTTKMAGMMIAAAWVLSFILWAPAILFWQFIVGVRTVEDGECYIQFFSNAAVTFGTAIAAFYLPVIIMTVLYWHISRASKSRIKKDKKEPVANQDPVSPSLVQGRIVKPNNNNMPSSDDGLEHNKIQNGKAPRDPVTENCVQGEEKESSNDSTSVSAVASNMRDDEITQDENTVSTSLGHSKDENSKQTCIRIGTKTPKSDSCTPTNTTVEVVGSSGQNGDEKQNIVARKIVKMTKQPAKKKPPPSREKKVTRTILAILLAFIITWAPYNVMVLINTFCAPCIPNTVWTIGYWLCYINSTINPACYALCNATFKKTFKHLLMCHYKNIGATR
Sequence of Adenosine receptor A2a (P29274 whole entry): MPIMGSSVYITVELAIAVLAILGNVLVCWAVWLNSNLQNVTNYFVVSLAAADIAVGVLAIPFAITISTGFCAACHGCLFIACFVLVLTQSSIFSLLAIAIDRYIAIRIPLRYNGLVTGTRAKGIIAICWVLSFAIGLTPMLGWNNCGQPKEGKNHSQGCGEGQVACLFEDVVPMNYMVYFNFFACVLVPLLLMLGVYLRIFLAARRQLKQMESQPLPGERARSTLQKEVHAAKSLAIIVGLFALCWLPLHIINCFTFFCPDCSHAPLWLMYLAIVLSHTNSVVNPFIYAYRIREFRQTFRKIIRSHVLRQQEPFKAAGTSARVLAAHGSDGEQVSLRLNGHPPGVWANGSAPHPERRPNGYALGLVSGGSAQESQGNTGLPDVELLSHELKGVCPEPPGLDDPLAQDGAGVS
Sequence of Adenosine receptor A1 (P30542 whole entry): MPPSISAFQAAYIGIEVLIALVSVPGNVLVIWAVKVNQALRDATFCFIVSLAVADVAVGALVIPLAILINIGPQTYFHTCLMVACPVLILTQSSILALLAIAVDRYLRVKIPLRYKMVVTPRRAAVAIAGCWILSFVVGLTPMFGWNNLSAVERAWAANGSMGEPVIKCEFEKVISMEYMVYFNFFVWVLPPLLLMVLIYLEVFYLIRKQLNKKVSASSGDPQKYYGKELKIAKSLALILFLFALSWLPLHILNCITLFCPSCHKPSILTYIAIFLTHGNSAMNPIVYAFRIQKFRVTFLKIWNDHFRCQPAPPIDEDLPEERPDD
Sequence of 5-hydroxytryptamine receptor 2A (P14842 whole entry): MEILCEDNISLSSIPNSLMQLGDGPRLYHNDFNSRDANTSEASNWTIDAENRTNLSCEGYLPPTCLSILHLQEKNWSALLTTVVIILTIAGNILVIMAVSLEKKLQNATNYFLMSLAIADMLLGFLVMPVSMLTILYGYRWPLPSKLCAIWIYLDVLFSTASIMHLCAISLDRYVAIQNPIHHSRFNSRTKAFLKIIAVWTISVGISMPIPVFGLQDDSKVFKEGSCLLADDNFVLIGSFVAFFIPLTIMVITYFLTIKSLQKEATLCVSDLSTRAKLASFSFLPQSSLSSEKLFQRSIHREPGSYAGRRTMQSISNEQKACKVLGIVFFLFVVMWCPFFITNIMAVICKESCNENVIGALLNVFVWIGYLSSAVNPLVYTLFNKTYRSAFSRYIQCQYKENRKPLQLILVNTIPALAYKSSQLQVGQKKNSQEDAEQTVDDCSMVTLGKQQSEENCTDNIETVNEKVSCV
Sequence of Sodium-dependent noradrenaline transporter (P23975 whole entry): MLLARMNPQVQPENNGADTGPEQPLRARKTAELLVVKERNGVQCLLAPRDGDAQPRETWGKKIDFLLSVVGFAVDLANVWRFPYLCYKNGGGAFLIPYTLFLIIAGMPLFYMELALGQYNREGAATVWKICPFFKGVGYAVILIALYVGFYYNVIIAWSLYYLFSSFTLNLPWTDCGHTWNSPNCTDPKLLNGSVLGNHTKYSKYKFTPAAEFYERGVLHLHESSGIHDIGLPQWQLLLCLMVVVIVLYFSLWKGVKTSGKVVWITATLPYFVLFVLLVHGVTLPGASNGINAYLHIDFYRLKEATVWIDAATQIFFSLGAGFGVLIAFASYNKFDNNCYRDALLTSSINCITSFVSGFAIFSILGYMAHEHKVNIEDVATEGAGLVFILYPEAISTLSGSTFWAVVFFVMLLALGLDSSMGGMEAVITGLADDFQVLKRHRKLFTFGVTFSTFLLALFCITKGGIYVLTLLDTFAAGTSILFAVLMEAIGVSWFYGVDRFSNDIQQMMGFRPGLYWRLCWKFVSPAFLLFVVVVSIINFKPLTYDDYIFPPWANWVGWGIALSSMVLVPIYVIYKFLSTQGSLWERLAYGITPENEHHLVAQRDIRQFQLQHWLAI
Sequence of 5-hydroxytryptamine receptor 1B (P28564 whole entry): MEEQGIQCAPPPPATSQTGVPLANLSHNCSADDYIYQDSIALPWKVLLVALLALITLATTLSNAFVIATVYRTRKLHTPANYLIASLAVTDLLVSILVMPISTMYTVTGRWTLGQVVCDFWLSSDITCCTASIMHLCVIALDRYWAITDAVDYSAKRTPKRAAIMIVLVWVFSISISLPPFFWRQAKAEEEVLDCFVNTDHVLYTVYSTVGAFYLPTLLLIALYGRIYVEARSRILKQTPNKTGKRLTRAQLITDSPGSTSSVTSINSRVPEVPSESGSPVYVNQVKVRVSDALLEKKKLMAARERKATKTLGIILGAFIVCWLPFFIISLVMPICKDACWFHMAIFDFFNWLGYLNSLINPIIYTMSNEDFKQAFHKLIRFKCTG

IC50 [1]: > 100 nM | IC50 [2]: 8.9 nM | IC50 [3]: > 1000 nM | Emax [4]: 99.8% | IC50 (Adenosine receptor A1): > 1000 nM | IC50 (Substance-K receptor): > 1000 nM | IC50 [5]: 100 nM | IC50 [6]: > 1000 nM | IC50 [7]: > 1000 nM | IC50 (Adenosine receptor A2a): > 1000 nM | concentration at 8 h [8]: 56.4 nM | IC50 [9]: > 1000 nM | IC50 [10]: > 1000 nM
Structure (SMILES): Nn1c(CCCCN2CCN(c3ccc4ccccc4n3)CC2)nc2c(c1=O)CCCC2
inhibition in vivo at 0.01 mg/kg (Rattus norvegicus): ≤ 64%
